Source: ChEMBL document CHEMBL4428038, “Overcoming chloroquine resistance in malaria: Design, synthesis and structure-activity relationships of novel chemoreversal agents” (Eur J Med Chem, 2016)
Active and inactive are the calls of the source. No cut-off for these calls is given here.

Key:
[1] = system: T1, Chloroquine resistance transporter (Plasmodium falciparum), Q9N623 [K76T]; test: Inhibition of CRT K76T mutant in chloroquine/artemisinin-resistant Plasmodium falciparum ARS233 assessed as reversal of chloroquine resistance by measuring reduction in chloroquine IC50 at 500 nM relative to chloroquine alone
T1 sequence (whole entry): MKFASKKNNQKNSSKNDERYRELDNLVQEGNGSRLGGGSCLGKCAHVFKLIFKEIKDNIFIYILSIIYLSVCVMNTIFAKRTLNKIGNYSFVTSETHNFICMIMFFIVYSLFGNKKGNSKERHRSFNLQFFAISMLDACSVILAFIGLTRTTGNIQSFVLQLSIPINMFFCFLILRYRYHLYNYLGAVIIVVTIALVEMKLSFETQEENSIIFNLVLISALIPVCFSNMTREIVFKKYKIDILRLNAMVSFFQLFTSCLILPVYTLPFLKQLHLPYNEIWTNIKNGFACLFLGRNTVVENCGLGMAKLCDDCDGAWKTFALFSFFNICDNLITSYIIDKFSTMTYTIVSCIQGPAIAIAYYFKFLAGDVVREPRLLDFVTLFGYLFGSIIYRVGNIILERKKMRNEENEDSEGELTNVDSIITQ

[2] = system: T1, Chloroquine resistance transporter (Plasmodium falciparum), Q9N623 [K76T]; test: Inhibition of CRT K76T mutant in chloroquine/artemisinin-resistant Plasmodium falciparum NHP4773 assessed as reversal of chloroquine resistance by measuring reduction in chloroquine IC50 at 500 nM relative to chloroquine alone
Plasmodium falciparum [3] = test: Potentiation of chloroquine-induced antimalarial activity against chloroquine-sensitive Plasmodium falciparum 3D7 isolate MRA-102 assessed as reduction in chloroquine IC50 at 500 nM relative to chloroquine alone; assay type: functional
[4] = Resistance index, ratio of chloroquine IC50 for chloroquine-resistant Plasmodium falciparum K1 isolate MRA-159 CRT CVIET haplotype mutant to chloroquine IC50 for chloroquine-sensitive Plasmodium falciparum 3D7 isolate MRA-102 at 500 nM
Method in brief: (§1)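 Chloroquine IC50 was measured with the chemoreversal agent fixed at 500 nM in K1 or 7G8 and in sensitive 3D7 (means, n = 3). The resistance ratio is the chloroquine IC50 in K1 or 7G8 divided by the chloroquine IC50 in 3D7.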

[5] = Resistance index, ratio of chloroquine IC50 for intermediate chloroquine-resistant Plasmodium falciparum 7G8 isolate MRA-154 CRT SVMNT haplotype mutant to chloroquine IC50 for chloroquine-sensitive Plasmodium falciparum 3D7 isolate MRA-102 at 500 nM; method in brief: as §1
[6] = Permeability of compound incubated for 6 hrs at pH 7.4 by PAMPA; assay type: ADME; details: read-out: Peff
[7] = Inhibition of CRT CVIET haplotype mutant in chloroquine-resistant Plasmodium falciparum K1 isolate MRA-159 assessed as reversal of chloroquine resistance by measuring reduction in chloroquine IC50 relative to chloroquine alone
Method in brief: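 Chloroquine IC50 was determined in the presence of a fixed 500 nM chemoreversal agent, against chloroquine alone. The RMI is the ratio of chloroquine IC50 with agent to chloroquine IC50 alone. Mean of n = 3; two-tailed t test versus chloroquine without agent.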

[8] = system: Plasmodium falciparum 7G8; test: Inhibition of CRT SVMNT haplotype mutant in intermediate chloroquine-resistant Plasmodium falciparum 7G8 isolate MRA-154 t assessed as reversal of chloroquine resistance by measuring reduction in chloroquine IC50 at 500 nM relative to chloroquine alone
[9] = Cytotoxicity against human AC10 cells assessed as reduction in cell viability by CellTiter-Glo assay; assay type: cell-based
Method in brief: (§2)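 For TAMH (hepatocyte line) and AC10 (cardiomyocyte line), viability was read by ATP luminescence (CellTiter-Glo), and the value reported is IC50.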

Plasmodium falciparum K1 [10] = test: Inhibition of CRT CVIET haplotype mutant in Plasmodium falciparum K1 isolate MRA-159 infected in erythrocytes assessed as chloroquine-coumarin probe accumulation at 10 uM after 10 hrs by Hoechst 33342 staining based flow cytometry (reference value: 35.57 +/- 3.84%); assay type: cell-based; set-up: scale not given: the % may be the effect or the level left
Method in brief: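 Infected erythrocyte cultures at 2.5% hematocrit and 7–12% parasitemia, synchronized to late-ring/early-trophozoite stage, were incubated with chloroquine-coumarin probe plus test agent for 10 h at 37 C. Cells were then washed, resuspended in PBS and read by flow cytometry (405 nm excitation, 450/50 filter). Hoechst-stained duplicate wells set parasitemia. Uptake = % infected erythrocytes fluorescent. Controls: PBS (negative), desipramine and parent compound (positive). ≥3 independent experiments; mean ± SEM.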

Plasmodium falciparum K1 [11] = test: Inhibition of CRT CVIET haplotype mutant in chloroquine-resistant Plasmodium falciparum K1 isolate MRA-159 assessed as reversal of chloroquine resistance by measuring reduction in chloroquine IC50 at 500 nM relative to chloroquine alone
Plasmodium falciparum [12] = test: Potentiation of chloroquine-induced antimalarial activity against chloroquine-sensitive Plasmodium falciparum HB3 isolate MRA-155 assessed as reduction in chloroquine IC50 at 500 nM relative to chloroquine alone; assay type: functional
[13] = Aqueous kinetic solubility of compound in pH 7.4 solution incubated for 24 hrs; assay type: physicochemical; details: aqueous solution pH 7.4, pH 7.4; read-out: Kinetic_solubility
Plasmodium falciparum [14] = test: Intrinsic antimalarial activity against intermediate chloroquine-resistant Plasmodium falciparum 7G8 isolate MRA-154 harboring CRT SVMNT haplotype mutant assessed as reduction in parasite viability at 500 nM; assay type: functional, organism-based
[15] = Therapeutic index, ratio of IC50 for TAMH to EC50 for chloroquine-resistant Plasmodium falciparum K1 isolate MRA-159 CRT CVIET haplotype mutant; assay type: toxicity; details: mouse, TAMH cells; read-out: Ratio IC50/EC50
Method in brief: (§3)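 Host-cell IC50 was measured by ATP-luminescence viability assay in TAMH hepatocytes (mean of n = 4 independent determinations) or AC10 cardiomyocytes. Each IC50 was divided by the K1 EC50, the concentration of chemoreversal agent that halves the chloroquine concentration needed for 50% parasite inhibition.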

[16] = system: T1, Chloroquine resistance transporter (Plasmodium falciparum), Q9N623 [K76T]; test: Inhibition of CRT K76T mutant in chloroquine-resistant Plasmodium falciparum NHP4559 assessed as reversal of chloroquine resistance by measuring reduction in chloroquine IC50 at 500 nM relative to chloroquine alone
TAMH = test: Cytotoxicity against TAMH assessed as reduction in cell viability by CellTiter-Glo assay; assay type: cell-based; details: Mus musculus; method in brief: as §2
Plasmodium falciparum [17] = test: Intrinsic antimalarial activity against chloroquine/artemisinin-resistant Plasmodium falciparum ARS233 harboring CRT K76T mutant assessed as reduction in parasite viability at 500 nM; assay type: functional, organism-based
Plasmodium falciparum [18] = test: Intrinsic antimalarial activity against chloroquine-resistant Plasmodium falciparum Dd2 isolate MRA-156 harboring CRT K76T mutant assessed as reduction in parasite viability at 500 nM; assay type: functional, organism-based
Plasmodium falciparum [19] = test: Intrinsic antimalarial activity against chloroquine-resistant Plasmodium falciparum NHP4559 harboring CRT K76T mutant assessed as reduction in parasite viability at 500 nM; assay type: functional, organism-based
[20] = Permeability of compound incubated for 16 hrs at pH 7.4 by PAMPA; assay type: ADME; details: read-out: Peff
[21] = system: T1, Chloroquine resistance transporter (Plasmodium falciparum), Q9N623 [K76T]; test: Inhibition of CRT K76T mutant in chloroquine-resistant Plasmodium falciparum Dd2 isolate MRA-156 assessed as reversal of chloroquine resistance by measuring reduction in chloroquine IC50 at 500 nM relative to chloroquine alone
Plasmodium falciparum [22] = test: Intrinsic antimalarial activity against chloroquine-sensitive Plasmodium falciparum 3D7 isolate MRA-102 assessed as reduction in parasite viability at 500 nM; assay type: functional, organism-based
Plasmodium falciparum [23] = test: Intrinsic antimalarial activity against chloroquine/artemisinin-resistant Plasmodium falciparum NHP4773 harboring CRT K76T mutant assessed as reduction in parasite viability at 500 nM; assay type: functional, organism-based
Plasmodium falciparum [24] = test: Intrinsic antimalarial activity against chloroquine-resistant Plasmodium falciparum K1 isolate MRA-159 harboring CRT CVIET haplotype mutant assessed as reduction in parasite viability at 500 nM; assay type: functional, organism-based
[25] = Therapeutic index, ratio of IC50 for human AC10 cells to EC50 for chloroquine-resistant Plasmodium falciparum K1 isolate MRA-159 CRT CVIET haplotype mutant; assay type: toxicity; details: read-out: Ratio IC50/EC50; method in brief: as §3
[26] = system: T1, Chloroquine resistance transporter (Plasmodium falciparum), Q9N623 [K76T]; test: Inhibition of CRT K76T mutant in chloroquine/artemisinin-resistant Plasmodium falciparum ARS272 assessed as reversal of chloroquine resistance by measuring reduction in chloroquine IC50 at 500 nM relative to chloroquine alone
Plasmodium falciparum [27] = test: Intrinsic antimalarial activity against chloroquine-sensitive Plasmodium falciparum HB3 isolate MRA-155 assessed as reduction in parasite viability at 500 nM; assay type: functional, organism-based
Plasmodium falciparum [28] = test: Intrinsic antimalarial activity against chloroquine/artemisinin-resistant Plasmodium falciparum ARS272 harboring CRT K76T mutant assessed as reduction in parasite viability at 500 nM; assay type: functional, organism-based

For `NC(=O)C(CCN1CCC(O)(c2ccc(Cl)cc2)CC1)(c1ccccc1)c1ccccc1`, the Ratio IC50 [1] was 0.91, the Ratio IC50 [2] was 0.96 and the “Ratio IC50” value (Plasmodium falciparum [3]) was 1.23. For the same compound, the Ratio IC50 [4] was 14.8, the Ratio IC50 [5] was 6.2 and the Papp at 6 h [6] was 0.65 ×10⁻⁶ cm/s. For the same compound, the EC50 [7] was 0.482 µM, the Ratio IC50 [8] was 1.25 and the IC50 [9] was 45.2 µM. For the same compound, the Activity (Plasmodium falciparum K1 [10]) was 73.5%, the Ratio IC50 (Plasmodium falciparum K1 [11]) was 0.89 and the “Ratio IC50” value (Plasmodium falciparum [12]) was 1.06. The solubility kinetic at 24 h [13] was over 450 µg/mL, the Activity (Plasmodium falciparum [14]) was “inactive” and the selectivity ratio [15] was 210. For the same compound, the Ratio IC50 [16] was 1.01, the IC50 (TAMH) was 101 µM and the Activity (Plasmodium falciparum [17]) was “inactive”. For the same compound, the Activity (Plasmodium falciparum [18]) was “inactive”, the Activity (Plasmodium falciparum [19]) was “inactive” and the Papp at 16 h [20] was 1.78 ×10⁻⁶ cm/s. For the same compound, the Ratio IC50 [21] was 1.16, the Activity (Plasmodium falciparum [22]) was “inactive” and the Activity (Plasmodium falciparum [23]) was “inactive”. The Activity (Plasmodium falciparum [24]) was “inactive”, the selectivity ratio [25] was 94 and the Ratio IC50 [26] was 0.94. The Activity (Plasmodium falciparum [27]) was “inactive” and the Activity (Plasmodium falciparum [28]) was “inactive”.
